The source of these data is ChEMBL document CHEMBL1134301, “[1,2,4]Triazino[4,3-a]benzimidazole acetic acid derivatives: a new class of selective aldose reductase inhibitors” (J Med Chem, 2001).

Assay [1] has as its target Aldo-keto reductase family 1 member B1 (Rattus norvegicus, UniProt P07943). The experiment in a line: Inhibitory concentration to aldose reductase (ALR-2) obtained from rat lens.
The species named for assay [2] is Rattus norvegicus. The assay is described as follows: Effect of the treatment on day 20 with ophthalmic solution (3%)on development of nuclear cataract in severely galactosemic rats. In kind it is functional. A digest of the protocol: (§1)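 Sprague Dawley albino rats (45-55 g), 15 per group of equal average body weight, fed 50% D-galactose diet with ad libitum food and water. Eyedrops given four times daily in the precorneal region, starting 1 day before the switch to galactose chow. Vehicle controls were run on galactose and on normal diet. Lenses were checked by slit-lamp after 1% atropine mydriasis, and animals with nuclear cataract (central white opacity) were counted.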

The species named for assay [3] is Rattus norvegicus. The experiment in a line: Effect of the treatment on day 15 with ophthalmic solution (3%)on development of nuclear cataract in severely galactosemic rats. In kind it is functional. A digest of the protocol:
as §1

For assay [4], the species on record is Rattus norvegicus. The assay is described as follows: Effect of the treatment on day 13 with ophthalmic solution (3%)on development of nuclear cataract in severely galactosemic rats. In kind it is functional. A digest of the protocol: as §1
The species named for assay [5] is Rattus norvegicus. The assay is described as follows: Effect of the treatment on day 14 with ophthalmic solution (3%)on development of nuclear cataract in severely galactosemic rats. In kind it is functional. A digest of the protocol: as §1
The species named for assay [6] is Rattus norvegicus. The experiment in a line: Effect of the treatment on day 21 with ophthalmic solution (3%) on development of nuclear cataract in severely galactosemic rats. In kind it is functional. Put shortly: as §1
The species entered for assay [7] is Rattus norvegicus. The experiment in a line: Effect of the treatment on day 12 with ophthalmic solution (3%)on development of nuclear cataract in severely galactosemic rats. It is filed as functional. A digest of the protocol:
as §1

The species entered for assay [8] is Rattus norvegicus. The experiment in a line: Effect of the treatment on day 17 with ophthalmic solution (3%)on development of nuclear cataract in severely galactosemic rats. In kind it is functional. Put shortly:
as §1

The species entered for assay [9] is Rattus norvegicus. The assay is described as follows: Effect of the treatment on day 11 with ophthalmic solution (3%)on development of nuclear cataract in severely galactosemic rats. It is filed as functional. Put shortly: as §1
For assay [10], the species on record is Rattus norvegicus. The assay is described as follows: Effect of the treatment on day 18 with ophthalmic solution (3%)on development of nuclear cataract in severely galactosemic rats. It is filed as functional. Put shortly:
as §1

Assay [11] is filed under the species Rattus norvegicus. The assay is described as follows: Effect of the treatment on day 19 with ophthalmic solution (3%)on development of nuclear cataract in severely galactosemic rats. In kind it is functional. A digest of the protocol:
as §1

The species entered for assay [12] is Rattus norvegicus. The assay is described as follows: Effect of the treatment on day 16 with ophthalmic solution (3%)on development of nuclear cataract in severely galactosemic rats. It is filed as functional. Put shortly: as §1
For assay [13], the species on record is Rattus norvegicus. The experiment in a line: Effect of the treatment on day 13 with ophthalmic solution (1%)on development of nuclear cataract in severely galactosemic rats. It is filed as functional. A digest of the protocol:
as §1

The species entered for assay [14] is Rattus norvegicus. The assay is described as follows: Effect of the treatment on day 11 with ophthalmic solution (1%)on development of nuclear cataract in severely galactosemic rats. It is filed as functional. Put shortly:
as §1

The species named for assay [15] is Rattus norvegicus. The assay is described as follows: Effect of the treatment on day 20 with ophthalmic solution (1%)on development of nuclear cataract in severely galactosemic rats. In kind it is functional. Put shortly:
as §1

The species entered for assay [16] is Rattus norvegicus. The assay is described as follows: Effect of the treatment on day 17 with ophthalmic solution (1%)on development of nuclear cataract in severely galactosemic rats. In kind it is functional. Put shortly:
as §1

Assay [17] is filed under the species Rattus norvegicus. The experiment in a line: Effect of the treatment on day 21 with ophthalmic solution (1%) on development of nuclear cataract in severely galactosemic rats. It is filed as functional. A digest of the protocol:
as §1

The species entered for assay [18] is Rattus norvegicus. The experiment in a line: Effect of the treatment on day 16 with ophthalmic solution (1%)on development of nuclear cataract in severely galactosemic rats. It is filed as functional. Put shortly: as §1
Assay [19] is filed under the species Rattus norvegicus. The assay is described as follows: Effect of the treatment on day 15 with ophthalmic solution (1%)on development of nuclear cataract in severely galactosemic rats. In kind it is functional. A digest of the protocol:
as §1

For assay [20], the species on record is Rattus norvegicus. The experiment in a line: Effect of the treatment on day 12 with ophthalmic solution (1%)on development of nuclear cataract in severely galactosemic rats. It is filed as functional. A digest of the protocol: as §1
The species entered for assay [21] is Rattus norvegicus. The assay is described as follows: Effect of the treatment on day 19 with ophthalmic solution (1%)on development of nuclear cataract in severely galactosemic rats. In kind it is functional. A digest of the protocol:
as §1

The species named for assay [22] is Rattus norvegicus. The experiment in a line: Effect of the treatment on day 14 with ophthalmic solution (1%)on development of nuclear cataract in severely galactosemic rats. It is filed as functional. A digest of the protocol:
as §1

The species entered for assay [23] is Rattus norvegicus. The assay is described as follows: Effect of the treatment on day 18 with ophthalmic solution (1%)on development of nuclear cataract in severely galactosemic rats. It is filed as functional. Put shortly: as §1

In assay [1], `O=C(O)Cn1nc2n(Cc3ccc(F)c(F)c3)c3ccccc3n2c(=O)c1=O` returned a half-inhibitory concentration (IC50) of 4.42 µM.
The same measure, in the same setting: the same measure for `O=C(O)CN/N=c1\n(Cc2ccc(Cl)cc2)c2ccccc2n1C(=O)C(=O)O`: 10 µM.
Same read-out and setting: the same measure for `COc1ccc(Cn2/c(=N\NCC(=O)O)n(C(=O)C(=O)O)c3ccccc32)cc1`: 44.5 µM.
The same measure, in the same setting: the same measure for `O=C(O)CN/N=c1\n(Cc2ccc(Br)cc2F)c2ccccc2n1C(=O)C(=O)O`: 12.5 µM; for `Cn1/c(=N\NCC(=O)O)n(C(=O)C(=O)O)c2ccccc21`: 109 µM; for `O=C(O)CN/N=c1\n(Cc2ccccc2)c2ccccc2n1C(=O)C(=O)O`: 4.5 µM.
As to `O=C(O)Cn1nc2n(Cc3ccc(F)cc3)c3ccccc3n2c(=O)c1=O`, in assay [1], half-maximal inhibition (IC50) required 4.58 µM.
Same read-out and setting: then `CCCn1c2ccccc2n2c(=O)c(=O)n(CC(=O)O)nc12`, with 37.2 µM; and `O=C(O)Cn1nc2n(Cc3ccc(Br)cc3F)c3ccccc3n2c(=O)c1=O`, with 4.47 µM.
Consider `O=C(O)CN/N=c1\n(Cc2ccc(C(F)(F)F)cc2)c2ccccc2n1C(=O)C(=O)O`, for which, in assay [1], half-maximal inhibition (IC50) was put at 2.63 µM.
Still for that read-out and setting: the same measure for `Cc1ccc(Cn2c3ccccc3n3c(=O)c(=O)n(CC(=O)O)nc23)cc1`: 13.3 µM.
In the case of `O=C(O)Cc1nnc2nc3ccccc3n2c1O`, half-maximal inhibition in assay [1] (IC50) was put at 35.9 µM.
On the same count and under the same terms, the same measure for `O=C(O)Cn1nc2n(Cc3ccc(C(F)(F)F)cc3)c3ccccc3n2c(=O)c1=O`: 23.9 µM.
For `CC(C)OC(=O)Cn1nc2n(Cc3ccccc3)c3ccccc3n2c(=O)c1=O`, the Nuclear cataract in the assay listed under Rattus norvegicus [2] is reported as 40%; in the assay filed under Rattus norvegicus [3], 10%; in the assay filed under Rattus norvegicus [4], 10%; in the assay listed under Rattus norvegicus [5], 10%; in the assay filed under Rattus norvegicus [6], 40%; in the assay filed under Rattus norvegicus [7] it was 10%. The Nuclear cataract in the assay filed under Rattus norvegicus [8] came to 10%; in the assay filed under Rattus norvegicus [9], 0%; in the assay listed under Rattus norvegicus [10], 40%; in the assay filed under Rattus norvegicus [11], 40%; in the assay filed under Rattus norvegicus [12], 10%.
`Cn1c2ccccc2n2c(=O)c(CC(=O)O)nnc12`: the IC50 in [1] turned out to be 17 µM.
For `O=C(O)Cn1nc2n(Cc3ccc(Cl)cc3)c3ccccc3n2c(=O)c1=O`, inhibition in assay [1] was half-maximal at 4.15 µM (IC50).
Same read-out and setting: the same measure for `O=C(O)CN/N=c1\n(Cc2ccc(F)c(F)c2)c2ccccc2n1C(=O)C(=O)O`: 9.72 µM; for `COc1ccc(Cn2c3ccccc3n3c(=O)c(=O)n(CC(=O)O)nc23)cc1`: 42.6 µM.
Still for that read-out and setting: then `O=C(O)CN/N=c1\n(CC(=O)O)c2ccccc2n1C(=O)C(=O)O`, with 236 µM.
In the case of `O=C(O)Cn1nc2n(Cc3ccccc3)c3ccccc3n2c(=O)c1=O`, the Nuclear cataract in the assay filed under Rattus norvegicus [2] came to 50%; in the assay listed under Rattus norvegicus [3], 10%; in the assay filed under Rattus norvegicus [4], 0%; in the assay listed under Rattus norvegicus [5] it was 10%; in the assay filed under Rattus norvegicus [6] it was 50%; in the assay listed under Rattus norvegicus [7] it was 0%. The Nuclear cataract worked out at 10% in the assay listed under Rattus norvegicus [8]; 0% in the assay listed under Rattus norvegicus [9]; 40% in the assay listed under Rattus norvegicus [10]; 40% in the assay listed under Rattus norvegicus [11]; 10% in the assay listed under Rattus norvegicus [12]. This compound also gave a half-maximal inhibitory concentration (IC50) in assay [1] of 0.36 µM.
For `O=C(O)CN/N=c1\n(Cc2ccc(F)cc2)c2ccccc2n1C(=O)C(=O)O`, inhibition in [1] was half-maximal at 14.8 µM (IC50).
Still for that read-out and setting: the same measure for `Cn1c2ccccc2n2c(=O)c(=O)n(CC(=O)O)nc12`: 24.8 µM; for `O=C(O)Cn1nc2n(CC(=O)O)c3ccccc3n2c(=O)c1=O`: 13.5 µM.
Still for that read-out and setting: then `O=C(O)Cc1nnc2n(Cc3ccccc3)c3ccccc3n2c1=O`, with 5.44 µM; and `Cc1ccc(Cn2/c(=N\NCC(=O)O)n(C(=O)C(=O)O)c3ccccc32)cc1`, with 45.9 µM.
Still for that read-out and setting: then `CCCn1/c(=N\NCC(=O)O)n(C(=O)C(=O)O)c2ccccc21`, with 46.5 µM.
Take `COc1ccc2c(C(=S)N(C)CC(=O)O)cccc2c1C(F)(F)F` [TOLRESTAT]: the Nuclear cataract in the assay listed under Rattus norvegicus [13], in the assay filed under Rattus norvegicus [2], in the assay listed under Rattus norvegicus [3], in the assay filed under Rattus norvegicus [14], in the assay listed under Rattus norvegicus [4] and in the assay filed under Rattus norvegicus [5] was 0% throughout. Also, the Nuclear cataract in the assay listed under Rattus norvegicus [15] came to 47%; in the assay listed under Rattus norvegicus [16], 32%; in the assay filed under Rattus norvegicus [6] it was 0%; in the assay filed under Rattus norvegicus [7], 0%; in the assay filed under Rattus norvegicus [8], 0%; in the assay filed under Rattus norvegicus [17], 47%. Further, the Nuclear cataract in the assay listed under Rattus norvegicus [18] stood at 32%; in the assay listed under Rattus norvegicus [9] it was 0%; in the assay filed under Rattus norvegicus [10], 0%; in the assay filed under Rattus norvegicus [11], 0%; in the assay filed under Rattus norvegicus [19], 32%; in the assay filed under Rattus norvegicus [12], 0%. In addition, the Nuclear cataract in the assay listed under Rattus norvegicus [20] is given as 0%; in the assay filed under Rattus norvegicus [21], 43%; in the assay filed under Rattus norvegicus [22], 23%; in the assay listed under Rattus norvegicus [23], 43%. In assay [1], this compound yielded a 50% inhibitory concentration (IC50) of 0.05 µM.

The term IC50 denotes the concentration that gives 50% inhibition.
